Assay outcomes from PubChem BioAssay.
CHT PAM: CHT positive allosteric modulators, primary screen, cell-based, membrane potential dye, choline EC20; B-score at 10 µM; 0.49% of 310,000 active; CHT-expressing cells; active compounds read high; LV-AA mutant CHT in HEK293 cells;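 active = initial fluorescence not abnormally high and integrated response B-score, plate-corrected, over 3 SD above library mean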
Rad51 HR inh: human RAD51 strand exchange inhibitors, primary screen, biochemical, fluorescence; DNA repair protein RAD51 homolog 1 (Homo sapiens), Q06609; hRad51 DNA strand exchange, fluorescence dequenching; inhibition, % at 10 µM; 0.085% of 200,000 active; AID 1385, 2008;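 active = inhibition above 40% at the single screening dose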;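 note: 0% = DMSO control wells and 100% = blanks with heterologous ssDNA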
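System: human Rad51 nucleoprotein filaments preassembled on unlabelled ssDNA. Reagent: labelled 47-mer dsDNA for strand exchange. Schedule: 30-min compound preincubation and 15-min exchange, both room temperature. Measured by: FRET fluorescence dequenching, excitation 485 nm, emission 520 nm. Read-out: Fluorescence-based percent inhibition, control- and blank-normalised. Benchmarks: plate controls and plate blanks.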
Cl transport mod: KCC2 cotransporter modulators, thallium flux, primary screen, cell-based, HEK293 KCC2, FluoZin-2 fluorescence, MLSMR | 2.2% of 190,000 active | KCC2 cells, thallium flux FluoZin-2 fluorescence | B-score of Tl+ flux slope (higher = more flux/activation; lower = inhibition) at 10 µM;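 active = thallium flux slope and its plate-corrected score both differing from the plate sample mean at a set confidence after two filtering rounds, in either direction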;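 note: slope of fluorescence scaled to starting intensity during 10 to 20 s after thallium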
Target sequence (Q9H2X9 whole entry, looked up): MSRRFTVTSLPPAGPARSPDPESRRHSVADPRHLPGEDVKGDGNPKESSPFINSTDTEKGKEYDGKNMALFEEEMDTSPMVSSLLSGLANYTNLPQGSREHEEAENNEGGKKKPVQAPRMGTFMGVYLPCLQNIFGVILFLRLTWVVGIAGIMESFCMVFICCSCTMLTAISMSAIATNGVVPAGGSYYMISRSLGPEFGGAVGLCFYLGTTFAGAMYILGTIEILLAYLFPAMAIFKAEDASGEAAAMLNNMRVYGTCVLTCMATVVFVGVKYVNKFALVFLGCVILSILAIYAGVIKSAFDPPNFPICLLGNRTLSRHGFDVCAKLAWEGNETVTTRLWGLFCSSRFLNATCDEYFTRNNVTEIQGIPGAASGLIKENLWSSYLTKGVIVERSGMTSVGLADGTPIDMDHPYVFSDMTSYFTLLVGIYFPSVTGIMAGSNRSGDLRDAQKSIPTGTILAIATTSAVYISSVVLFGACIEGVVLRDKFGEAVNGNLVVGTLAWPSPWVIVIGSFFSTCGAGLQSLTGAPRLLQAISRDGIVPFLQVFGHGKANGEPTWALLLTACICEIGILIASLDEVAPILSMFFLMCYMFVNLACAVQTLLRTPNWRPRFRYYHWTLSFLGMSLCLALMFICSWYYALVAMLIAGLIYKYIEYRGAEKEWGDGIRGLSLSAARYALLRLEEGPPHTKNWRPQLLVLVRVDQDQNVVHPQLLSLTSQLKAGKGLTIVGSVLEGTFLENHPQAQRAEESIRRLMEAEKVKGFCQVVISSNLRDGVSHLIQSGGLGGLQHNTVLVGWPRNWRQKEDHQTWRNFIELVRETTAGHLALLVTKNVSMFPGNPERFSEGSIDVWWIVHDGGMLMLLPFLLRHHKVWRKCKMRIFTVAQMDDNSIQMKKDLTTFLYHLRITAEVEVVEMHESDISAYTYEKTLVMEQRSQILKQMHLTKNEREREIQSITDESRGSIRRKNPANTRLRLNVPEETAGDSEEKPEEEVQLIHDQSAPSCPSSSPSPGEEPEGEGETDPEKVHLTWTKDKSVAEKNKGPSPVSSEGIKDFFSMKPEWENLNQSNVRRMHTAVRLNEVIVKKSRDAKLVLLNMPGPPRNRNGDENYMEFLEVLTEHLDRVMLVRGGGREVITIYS
CHT inh: inhibitors of human choline transporter CHT; CHT-expressing cells, membrane potential dye, choline response; active compounds read low; B-score at 10 µM; AID 488975, 2010; 0.86% of 310,000 active;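 active = B-score over 3 SD under the library average, and starting fluorescence ratio not unusually high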;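 note: choline stimulus applied at its EC90 after an EC20 pre-addition; B-score computed on integrated fluorescence ratio after choline addition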
CHT act confirm: CHT activators, confirmation, cell-based, membrane potential dye, duplicate; shares compounds with CHT PAM; CHT-expressing cells, membrane potential dye fluorescence (FDSS); % of choline EC20–EC90 response window; HEK293 expressing CHT LV-AA mutant; choline added at its EC20; activation, % at 10 µM; 91% of 2,500 active;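 active = primary screen active, with duplicate mean activation above negative control mean plus 3 SD, cut at about 11% in these data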
HEK293 MP dye: membrane potential response in parental HEK293 cells, counter-screen for CHT activator project, cell-based, membrane potential dye. shares compounds with CHT PAM. membrane potential dye fluorescence (FDSS); measured after EC20 choline addition. ratio readout change at 10 µM, hits read low. 62% of 2,500 active. AID 623908, 2012;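 active = duplicate-averaged ratio beyond 3 SD from buffer wells, up or down, though filed actives are nearly all decreases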
* hit, by the source's call; i = inactive; . = no result shown. This is a sample that favours compounds with a hit; in the whole collection about 2.6% have one here.

SMILES | CHT PAM | Rad51 HR inh | Cl transport mod | CHT inh | CHT act confirm | HEK293 MP dye
CS(=O)(=O)Nc1cccc(C2=NN(S(=O)(=O)c3ccccc3)C(c3ccco3)C2)c1 (stereo unspecified) | i | -4 | -0.49 | i | 26* | i
NCCCCCC(=O)Nc1ccncc1 | i | 3 | 0.61 | i | 18* | -35*
O=C(O)c1ccc2c(=O)n(-c3ccccc3F)c(=S)[nH]c2c1 | i | 31 | 0.49 | i | . | .
COc1ccccc1CNC(=O)c1ccc2nc(N3CCOCC3)sc2c1 | i | . | . | i | . | .
C#CCN1C(=O)S/C(=C/C=C/c2ccc(N(C)C)cc2)C1=O | i | i | 0.66 | i | . | .
CC(C)c1ccc2[nH]c3c(c2c1)[C@@H]1CCN2C(=O)CCC[C@H](C3)[C@H]12 | i | . | . | i | . | .
CCc1ccc(/C=C2\SC(=S)N(CCCC(=O)Nc3ccccn3)C2=O)cc1 | i | -4 | 0.62 | i | . | .
COc1ccc2sc(C)[n+](C)c2c1 | 11* | . | 1.9 | i | 39* | -30*
COC(=O)[C@]1(CC(C)C)N[C@H](c2ccc(-c3cccc(Cl)c3)cc2)[C@@H]2C(=O)N(C)C(=O)[C@@H]21 | i | . | . | i | . | .
OCCN1CCN(c2nc(-c3ccccc3)c3cc(Br)ccc3n2)CC1 | i | . | . | i | . | .
O=[N+]([O-])c1ccc(S(=O)(=O)Nc2nnc(C3CCCCC3)s2)cc1 | i | . | . | i | . | .
Nc1c2c(nc3c1CCC3)CCCC2 | 12* | 2 | 0.49 | i | 44* | -70*
COc1ccccc1-c1cc(C(F)(F)F)nc(S(=O)(=O)CCCC(=O)O)n1 | i | 6 | . | i | . | .
CC(=O)c1ccc(NC(=O)c2ccn(C(=O)OCC(C)C)n2)cc1 | i | 11 | 0.073 | i | 18* | -36*
COC(=O)CSc1nc2c(cnn2-c2ccc(Cl)cc2)c(=O)[nH]1 | i | . | . | i | . | .
Cc1cccn2c(=O)c(C=O)c(N3CCN(C)CC3)nc12 | 7.1* | . | . | i | 71* | -66*
CCOC(=O)c1cnc2c(c(C)nn2C)c1Oc1ccc(Cl)cc1 | 6.4* | -8 | . | i | 27* | i
CC1COc2c(N3CCN(C)CC3)c(F)cc3c(=O)c(C(=O)O)cn1c23 (stereo unspecified) | 8.7* | -6 | . | i | 44* | -44*
CCCCN(CCCC)CC(O)COc1ccccc1C(=O)Nc1ccccc1 (stereo unspecified) | 7.1* | 7 | -0.27 | i | 0 | i
COc1c(N2C[C@@H]3CCCN[C@@H]3C2)c(F)cc2c(=O)c(C(=O)O)cn(C3CC3)c12 | 7.8* | -1 | . | i | 35* | -42*
CC1(C)CC(=O)C(CS(=O)(=O)c2ccccc2)=C(Cl)C1 | i | . | . | i | . | .
CC1CCc2cc(F)cc3c(O)c(C(=O)NCCN(C)C)c(=O)n1c23 (stereo unspecified) | i | . | . | i | . | .
COc1cccc(C(=O)Nc2cc([N+](=O)[O-])ccc2N2CCN(C)CC2)c1 | 9.7* | -10 | . | i | 49* | -82*
COc1ccc(C)cc1NS(=O)(=O)c1ccc2c(c1)oc(=O)n2C | i | . | . | i | . | .
N#CC1=C(N)NC(SCC(=O)O)=C(C#N)C12CCCC2 | i | -14 | -0.62 | i | . | .
CN1/C(=C\C=[N+](C)c2ccccc2)C(C)(C)c2ccccc21 | 8.1* | 12 | . | i | 75* | -24*
Cc1ccccc1OCC(=O)NNC(=O)c1cc(S(=O)(=O)N2CCOCC2)ccc1N1CCCC1 | i | . | . | i | . | .
